We go through 16 compounds from PubChem BioAssay.

The viability is a read-out of living cells in per cent, often relative to untreated cells. One may read the inhibition as the change of the read-out against control, counted positive when it falls.

Experiment [1] in a line: Her2 expression decrease, cell viability multiplex – SKBR3 breast tumor cells, AlphaScreen, ATP viability, primary screen (AID 461;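 active = Her2 level under about 52% in both replicate screens, with viability over 70% of control, limit read from the data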;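 as to Her2 level: lower value means less Her2 protein in the cells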;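 as to viability: percent of carrier control wells set as 100% viability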). The conditions noted are these: SKBR3 Her2 protein level, 18-24 h, measured here: SKBR3 viability, ATP luminescence, at 10 µM. Background: Bead proximity is the source of the signal in Alpha formats.
Experiment [2] concerns the target Receptor tyrosine-protein kinase erbB-2 (Homo sapiens) (UniProt P04626). Described as above. The settings on record: 18-24 h, at 10 µM, stronger effect = lower value.
The nature of experiment [3]: reduced viability of SK-BR-3 breast cancer cells – cell-based, 24 h, human, pilot screen (AID 572;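 active = viability at or below 10% of carrier control in both of two separate runs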;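 also: compound exposure lasted between 18 and 24 h rather than exactly 24 h; 100% = carrier-treated control wells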). The conditions noted are these: SK-BR-3 viability, CellTiter-Glo luminescence, at 10 µM, stronger effect = lower value.
Experiment [4] in a line: HUVEC growth inhibition – cell-based, human, primary screen (AID 575;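 active = viability at or below 30% in both replicate assays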;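 also: 100% = median of untreated cell wells with 0.1% DMSO on each plate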). The settings on record: HUVEC proliferation, CellTiter-Glo luminescence, 72 h; at 10 µM; stronger effect = lower value. Summed up: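 Test system – primary HUVEC, no more than 12 passages · Dosing – one dose, 10 µM final, 0.1% DMSO · Times – 72 h treatment at 37 °C · Measured by – ATP-based CellTiter-Glo luminescent read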
On the technique in general: ATP-based viability assays read luminescence as a measure of living cells.

Experiment [5] can be described thus: H69AR cell proliferation blockers – human, duplicate replicates, primary screen (AID 580;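 active = viability at or under a set limit in both replicates, limit being median viability minus 3 SD, cut at about 48% in these data, passing the limit was not always enough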;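 also: 100% = mean luminescence of untreated wells and 0% = no signal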). The settings on record: H69AR lung tumor cells viability, ATP luminescence, 72 h; at 10 µM; stronger effect = lower value.
A short description of experiment [6]: MRP1 drug-resistance reversers in H69AR cells – cell-based, doxorubicin co-treatment, pilot screen (AID 601;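 active = viability loss from added drug above about 55%, and viability with drug at most 40%, in both replicates, limit read from the data, passing the limit was not always enough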). The conditions noted are these: CellTiter-Glo, 72 h, at 10 µM; for differential viability (reversal): stronger effect = higher value.
Experiment [7] is described as follows: yeast transport mutant growth inhibition pilot in 384-well plates, post-Golgi transport modulator project (AID 636; in the data active = inhibition above about 31%). The settings on record: absorbance 615 nm, about 18 h, stronger effect = higher value.
A short description of experiment [8]: growth suppression of yeast trafficking mutant, preliminary HTS, modulators of trafficking downstream of Golgi apparatus project, 1536-format plate, OD 615 nm (AID 637). The settings on record: yeast transport mutant growth, absorbance 615 nm, 18 h; stronger effect = higher value.
The mark [9] stands for this setting: H69AR cells + 2 uM doxorubicin, measured here: viability with 2 uM doxorubicin, stronger effect = lower value.
Setting [10] is: H69AR cells, compound alone cytotoxicity.

The source made the active and inactive calls. Rule as the data show it, unless noted: active = inhibition above about 30%; inactive = the rest.

Receptor tyrosine-protein kinase erbB-2 (Homo sapiens), sequence (P04626 whole entry, looked up): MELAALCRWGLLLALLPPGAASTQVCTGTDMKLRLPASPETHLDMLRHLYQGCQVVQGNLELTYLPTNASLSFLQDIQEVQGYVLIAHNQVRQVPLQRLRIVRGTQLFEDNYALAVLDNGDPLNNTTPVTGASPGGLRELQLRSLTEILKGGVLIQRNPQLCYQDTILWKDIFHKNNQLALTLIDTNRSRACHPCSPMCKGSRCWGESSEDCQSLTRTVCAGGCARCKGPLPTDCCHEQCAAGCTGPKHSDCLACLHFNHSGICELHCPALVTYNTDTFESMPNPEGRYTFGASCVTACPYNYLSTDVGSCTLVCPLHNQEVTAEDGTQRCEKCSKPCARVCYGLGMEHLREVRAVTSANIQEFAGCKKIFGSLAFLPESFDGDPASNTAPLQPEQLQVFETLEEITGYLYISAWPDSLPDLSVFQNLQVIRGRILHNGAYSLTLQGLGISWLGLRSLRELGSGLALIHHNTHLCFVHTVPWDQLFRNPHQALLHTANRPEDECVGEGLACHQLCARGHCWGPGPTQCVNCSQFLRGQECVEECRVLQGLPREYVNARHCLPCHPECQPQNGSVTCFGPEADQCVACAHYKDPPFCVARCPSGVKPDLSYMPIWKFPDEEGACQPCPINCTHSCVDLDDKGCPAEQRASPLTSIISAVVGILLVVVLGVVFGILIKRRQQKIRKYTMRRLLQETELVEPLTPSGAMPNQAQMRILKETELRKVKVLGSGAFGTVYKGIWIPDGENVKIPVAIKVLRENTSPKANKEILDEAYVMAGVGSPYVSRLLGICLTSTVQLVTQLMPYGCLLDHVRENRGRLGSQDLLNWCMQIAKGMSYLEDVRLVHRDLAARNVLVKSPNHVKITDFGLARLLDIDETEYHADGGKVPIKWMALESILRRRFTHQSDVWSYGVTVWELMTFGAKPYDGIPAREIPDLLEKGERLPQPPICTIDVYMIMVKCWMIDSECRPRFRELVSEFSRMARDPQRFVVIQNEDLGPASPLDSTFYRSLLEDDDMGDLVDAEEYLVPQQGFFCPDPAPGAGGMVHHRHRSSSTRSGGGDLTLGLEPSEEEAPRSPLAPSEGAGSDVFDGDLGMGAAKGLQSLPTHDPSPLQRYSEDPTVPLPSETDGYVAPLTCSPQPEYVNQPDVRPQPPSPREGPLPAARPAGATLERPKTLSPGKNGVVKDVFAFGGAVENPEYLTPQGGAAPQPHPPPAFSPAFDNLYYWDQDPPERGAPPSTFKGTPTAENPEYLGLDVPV

`COc1cc(CNc2ccc(N3CCOCC3)c(C(=O)O)c2)ccc1OCC(N)=O`: the viability is 106% in experiment [1]; 106% (inactive) in experiment [3]; 97.4% (inactive) in experiment [4]; 99.9% (inactive) in experiment [5]; 99.1% in experiment [6] (setting [9]); 99.9% in experiment [6] (setting [10]). Further, the Her2 level in experiment [2] is 102% (inactive). The differential viability (reversal) in experiment [6] (H69AR cells + 2 uM doxorubicin) was 0.83% (inactive). The inhibition was -4.67% (inactive) in experiment [7] and -2.13% (inactive) in experiment [8].

As to `COc1ccccc1S(=O)(=O)n1cc(Cc2ccccc2)c(N)n1`, the viability in experiment [1] was 96.5%; in experiment [3], 96.5% (inactive); in experiment [4], 96.4% (inactive); in experiment [5], 104% (inactive); in experiment [6] (setting [9]) it was 98.5%; in experiment [6] (setting [10]), 104%. Further, the Her2 level in experiment [2] was 86% (inactive). Besides, the differential viability (reversal) in experiment [6] (H69AR cells + 2 uM doxorubicin) is 5.54% (inactive). Also, the inhibition was -2.37% (inactive) in experiment [7] and -6.51% (inactive) in experiment [8].

As for `CCNC(=O)CC1C(=O)N(c2ccc(F)cc2)C(=O)N1CCC(C)C` (stereo not given), the viability was 103% in experiment [1]; 103% (inactive) in experiment [3]; 98.4% (inactive) in experiment [4]; 92.9% (inactive) in experiment [5]; 84.5% in experiment [6] (setting [9]); 92.9% in experiment [6] (setting [10]). Further, the Her2 level in experiment [2] is 80.5% (inactive). The differential viability (reversal) in experiment [6] (H69AR cells + 2 uM doxorubicin) is 8.4% (inactive). In addition, the inhibition in experiment [7] was 0.66% (inactive); in experiment [8], -3.64% (inactive).

As for `O=C(C1CCN(S(=O)(=O)Cc2ccccc2)CC1)N1CCN(c2ncccn2)CC1`, the viability is 83% in experiment [1]; 83% (inactive) in experiment [3]; 115% (inactive) in experiment [4]; 112% (inactive) in experiment [5]; 90% in experiment [6] (setting [9]); 112% in experiment [6] (setting [10]). Besides, the Her2 level in experiment [2] was 108% (inactive). Further, the differential viability (reversal) in experiment [6] (H69AR cells + 2 uM doxorubicin) is 22.3% (inactive). The inhibition in experiment [7] is -0.39% (inactive); in experiment [8], -2.36% (inactive).

For `COCC(C)NC(=O)NC(=O)c1ccc(Cl)cc1` (stereo not given), the viability was 99.5% in experiment [1]; 99.5% (inactive) in experiment [3]; 94.6% (inactive) in experiment [4]; 98.7% (inactive) in experiment [5]; 88.3% in experiment [6] (setting [9]); 98.7% in experiment [6] (setting [10]). For the same compound, in experiment [2], the Her2 level is 93% (inactive). In addition, the differential viability (reversal) in experiment [6] (H69AR cells + 2 uM doxorubicin) was 10.4% (inactive). In addition, the figures for the inhibition in experiment [7] and in experiment [8] were -6.13% (inactive) and 4.76% (inactive), respectively.

As to `COc1cc(C(=O)N2CCC(c3nc(-c4cccnc4)no3)CC2)cc(OC)c1OC`, the viability in experiment [1] is 96%; in experiment [3], 96% (inactive); in experiment [4] it was 110% (inactive); in experiment [5], 93.9% (inactive); in experiment [6] (setting [9]) it was 82.8%; in experiment [6] (setting [10]) it was 93.9%. Further, the Her2 level in experiment [2] was 110% (inactive). In addition, the differential viability (reversal) in experiment [6] (H69AR cells + 2 uM doxorubicin) was 11.1% (inactive). In addition, the results for the inhibition in experiment [7] and in experiment [8] were -2.16% (inactive) and 6% (inactive), respectively.

For the compound `COC(=O)c1ccccc1S(=O)(=O)N(CCCO)Cc1cc2c(C)ccc(C)c2[nH]c1=O`, the viability in experiment [1] was 84.5%; in experiment [3], 84.5% (inactive); in experiment [4], 75.3% (inactive); in experiment [5], 79.3% (inactive); in experiment [6] (setting [9]) it was 81.6%; in experiment [6] (setting [10]), 79.3%. In addition, the Her2 level in experiment [2] is 106% (inactive). The differential viability (reversal) in experiment [6] (H69AR cells + 2 uM doxorubicin) is -2.33% (inactive). The results for the inhibition in experiment [7] and in experiment [8] were -4.73% (inactive) and -5.25% (inactive), respectively.

Take `CCOC(=O)C1CCCN(Cc2nc(N)nc(Nc3ccc(C)cc3)n2)C1` (stereo not given): the viability in experiment [1] is 99.5%; in experiment [3], 99.5% (inactive); in experiment [4], 80% (inactive); in experiment [5] it was 87.4% (inactive); in experiment [6] (setting [9]), 88.6%; in experiment [6] (setting [10]) it was 87.4%. Moreover, the Her2 level in experiment [2] was 78% (inactive). Besides, the differential viability (reversal) in experiment [6] (H69AR cells + 2 uM doxorubicin) is -1.19% (inactive). The inhibition is 0% (inactive) in experiment [7] and 7.54% (inactive) in experiment [8].

Take `CCOC(=O)C1C(=O)N(C(=O)c2ccc(OC)cc2)CC1c1ccccc1` (stereo not given): the viability was 91.5% in experiment [1]; 91.5% (inactive) in experiment [3]; 83.3% (inactive) in experiment [4]; 86.6% (inactive) in experiment [5]; 84.7% in experiment [6] (setting [9]); 86.6% in experiment [6] (setting [10]). The Her2 level in experiment [2] was 94.5% (inactive). For the same compound, the differential viability (reversal) in experiment [6] (H69AR cells + 2 uM doxorubicin) was 1.9% (inactive). For the same compound, the results for the inhibition in experiment [7] and in experiment [8] were -0.65% (inactive) and -5.41% (inactive), respectively.

As to `CC(=O)N(C)C1(c2nnnn2CCOC(=O)Nc2ccc(Cl)cc2)CCCCC1`, the viability in experiment [1] is 114%; in experiment [3], 114% (inactive); in experiment [4], 98.1% (inactive); in experiment [5], 104% (inactive); in experiment [6] (setting [9]), 91%; in experiment [6] (setting [10]), 104%. Besides, the Her2 level in experiment [2] was 114% (inactive). Besides, the differential viability (reversal) in experiment [6] (H69AR cells + 2 uM doxorubicin) is 12.5% (inactive). Besides, the inhibition in experiment [7] is -1.45% (inactive); in experiment [8] it was -8.33% (inactive).

In the case of `O=C(c1ccco1)N1CCN(S(=O)(=O)c2ccc(Oc3ccccc3)cc2)CC1`, the viability in experiment [1] is 82%; in experiment [3], 82% (inactive); in experiment [4], 78.6% (inactive); in experiment [5] it was 90.6% (inactive); in experiment [6] (setting [9]), 96.8%; in experiment [6] (setting [10]), 90.6%. For the same compound, in experiment [2], the Her2 level was 102% (inactive). Besides, in experiment [6] (H69AR cells + 2 uM doxorubicin), the differential viability (reversal) was -6.27% (inactive). Besides, the inhibition is -1.35% (inactive) in experiment [7] and 5.74% (inactive) in experiment [8].

Take `Cc1c(NC(=O)C(C)OC(=O)C(NC(=O)c2ccco2)C(C)C)c(=O)n(-c2ccccc2)n1C` (stereo not given): the viability was 91% in experiment [1]; 91% (inactive) in experiment [3]; 90.9% (inactive) in experiment [4]; 91.5% (inactive) in experiment [5]; 85.8% in experiment [6] (setting [9]); 91.5% in experiment [6] (setting [10]). In addition, the Her2 level in experiment [2] is 91.5% (inactive). Moreover, in experiment [6] (H69AR cells + 2 uM doxorubicin), the differential viability (reversal) is 5.67% (inactive). Besides, the inhibition is -6.89% (inactive) in experiment [7] and -5.5% (inactive) in experiment [8].

`COC(=O)c1ccc(CSc2nnc(-c3ccncc3)o2)o1`: the viability in experiment [1] is 110%; in experiment [3], 110% (inactive); in experiment [4], 87.8% (inactive); in experiment [5] it was 100% (inactive); in experiment [6] (setting [9]), 95.8%; in experiment [6] (setting [10]), 100%. Moreover, the Her2 level in experiment [2] was 69% (inactive). In addition, the differential viability (reversal) in experiment [6] (H69AR cells + 2 uM doxorubicin) is 4.48% (inactive). Besides, the inhibition in experiment [7] was -4.8% (inactive); in experiment [8], 1.48% (inactive).

As for `CCOc1ccc2c(c1)sc1nc(C(=O)OC)cc(=O)n12`, the viability in experiment [1] was 94%; in experiment [3], 94% (inactive); in experiment [4], 104% (inactive); in experiment [5] it was 84.8% (inactive); in experiment [6] (setting [9]) it was 85.4%; in experiment [6] (setting [10]), 84.8%. In experiment [2], the Her2 level is 84% (inactive). In addition, in experiment [6] (H69AR cells + 2 uM doxorubicin), the differential viability (reversal) is -0.545% (inactive). Also, the inhibition is -6.49% (inactive) in experiment [7] and -6% (inactive) in experiment [8].

With `CCCC(C)C(=O)Nc1ccc(C(N)=O)cc1` (stereo not given), the viability in experiment [1] was 95%; in experiment [3], 95% (inactive); in experiment [4], 96% (inactive); in experiment [5], 93.1% (inactive); in experiment [6] (setting [9]), 85.7%; in experiment [6] (setting [10]), 93.1%. Further, the Her2 level in experiment [2] is 93.5% (inactive). For the same compound, the differential viability (reversal) in experiment [6] (H69AR cells + 2 uM doxorubicin) is 7.36% (inactive). The inhibition in experiment [7] is -5.81% (inactive); in experiment [8], -1.33% (inactive).

As to `COc1ccc(-c2nnc(SCC#N)o2)cc1`, the viability was 104% in experiment [1]; 104% (inactive) in experiment [3]; 107% (inactive) in experiment [4]; 103% (inactive) in experiment [5]; 89.1% in experiment [6] (setting [9]); 103% in experiment [6] (setting [10]). The Her2 level in experiment [2] was 91.5% (inactive). Also, the differential viability (reversal) in experiment [6] (H69AR cells + 2 uM doxorubicin) was 13.6% (inactive). Further, the inhibition in experiment [7] is -5.47% (inactive); in experiment [8] it was 0.65% (inactive).
